15 compounds from ChEMBL document CHEMBL1123153, “Synthesis and antitumor and antiviral properties of 5-alkyl-2'-deoxyuridines, 3',5'-cyclic monophosphates, and neutral cyclic triesters” (1986) can be followed below.

Holding throughout (format): functional
The subject of assay [1] is Human alphaherpesvirus 2. In words: Antiviral activity against Herpes Simplex Virus-2(Lyons).
In assay [2] the test system is Vaccinia virus. Briefly: Antiviral activity against vaccinia virus. As to conditions: Orthopoxvirus vaccinia.
The subject of assay [3] is L1210. In words: Cytostatic activity against proliferation of L1210/0 cells. As to conditions: Mus musculus, read-out: ID50 (the source's name). The method in brief:
(§1)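 Murine leukemia L1210 cells: parental L1210/0 and L1210/BdUrd, a thymidine-kinase-deficient mutant selected from L1210/0 by growth in the presence of 260 µg/mL 5-bromo-2'-deoxyuridine. Value is the dose inhibiting tumor cell proliferation by 50% (ID50).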

For assay [4], the system named is Vesicular stomatitis virus. Briefly: Antiviral activity against vesicular stomatitis virus.
In assay [5] the test system is Human alphaherpesvirus 2. Briefly: Antiviral activity against Herpes Simplex Virus-2(G).
In assay [6] the test system is Human alphaherpesvirus 1. Briefly: Antiviral activity against Herpes Simplex Virus-1 (McIntyre).
The subject of assay [7] is Human alphaherpesvirus 1. Briefly: Antiviral activity against Herpes Simplex Virus-1(KOS).
The subject of assay [8] is Human alphaherpesvirus 1. In words: Antiviral activity against Herpes Simplex Virus-1(F).
Assay [9] relates to Human alphaherpesvirus 2. In words: Antiviral activity against Herpes Simplex Virus-2(196).
Assay [10] deals with L1210. Briefly: Cytostatic activity against proliferation of L1210/BdU cells. As to conditions: Mus musculus, read-out: ID50 (the source's name). The essentials:
as §1

Assay [11] relates to Raji. Briefly: Cytostatic activity against proliferation of Raji/0 cells. The settings on record: Homo sapiens, read-out: ID50 (the source's name).
Assay [12] has as its system Raji. In words: Cytostatic activity against proliferation of Raji/TK cells. The settings on record: Homo sapiens, read-out: ID50 (the source's name).
For assay [13], the system named is L1210. In words: Compound was tested for Cytostatic activity against proliferation of L1210/BdU cells (thymidine kinase deficient L1210 cell line). As to conditions: Mus musculus, read-out: ID50 (the source's name). The essentials: as §1
The test system of assay [14] is Raji. Briefly: Compound was tested for Cytostatic activity against proliferation of Raji/0 cells (human lymphoblast Raji cells line). As to conditions: read-out: ID50 (the source's name).
Assay [15] relates to Raji. Briefly: Compound was tested for Cytostatic activity against proliferation of Raji/TK cells (thymidine kinase deficient Raji cell line). The settings on record: Homo sapiens, read-out: ID50 (the source's name).
For assay [16], the system named is L1210. Briefly: Compound was tested for Cytostatic activity against proliferation of L1210/0 cells (murine leukemia L1210 cell line). As to conditions: Mus musculus, read-out: ID50 (the source's name). The essentials:
as §1

Converted amounts (≈) assume the structure as drawn.

Turning to `CCc1cn([C@H]2C[C@H](O)[C@@H](CO)O2)c(=O)[nH]c1=O` [EDOXUDINE], the MIC50 in [1] was 0.2 µg/mL (≈ 0.78 µM); in assay [2], 0.7 µg/mL (≈ 2.73 µM); in assay [4], above 400 µg/mL; in assay [5], 0.4 µg/mL (≈ 1.56 µM); in assay [6] it was 0.2 µg/mL (≈ 0.78 µM); in [7] it was 0.7 µg/mL (≈ 2.73 µM). The MIC50 in assay [8] and in assay [9] was 2 µg/mL (≈ 7.8 µM) each time. Further, the IC50 is 1.6 µg/mL (≈ 6.24 µM) in [3], above 500 µg/mL in assay [10], 2.9 µg/mL (≈ 11.3 µM) in assay [11] and above 500 µg/mL in [12].

For the compound `CC(C)c1cn([C@H]2C[C@H](O)[C@@H](CO)O2)c(=O)[nH]c1=O` [EPERVUDINE], the MIC50 in assay [1] was 100 µg/mL (≈ 370 µM); in assay [2], 300 µg/mL (≈ 1110 µM); in [4] it was above 400 µg/mL; in assay [5], 40 µg/mL (≈ 148 µM); in assay [6], 1 µg/mL (≈ 3.7 µM); in assay [7] it was 7 µg/mL (≈ 25.9 µM). Moreover, the MIC50 is 2 µg/mL (≈ 7.4 µM) in assay [8] and 400 µg/mL (≈ 1480 µM) in [9]. The IC50 in assay [13], in assay [14], in assay [15] and in assay [16] was above 500 µg/mL in each case.

Take `CCCc1cn([C@H]2C[C@H](O)[C@@H](CO)O2)c(=O)[nH]c1=O`: the MIC50 in [1] is 7 µg/mL (≈ 25.9 µM); in assay [2], 200 µg/mL (≈ 740 µM); in assay [4], above 200 µg/mL; in [5] it was 10 µg/mL (≈ 37 µM); in [6] it was 2 µg/mL (≈ 7.4 µM); in assay [7], 2 µg/mL (≈ 7.4 µM). For the same compound, the MIC50 turned out to be 7 µg/mL (≈ 25.9 µM) in [8] and 40 µg/mL (≈ 148 µM) in assay [9]. The IC50 in [3], in assay [10], in assay [11] and in assay [12] was above 500 µg/mL throughout.

With `CCCCCCCCc1cn([C@H]2C[C@@H]3OP(=O)(O)OC[C@H]3O2)c(=O)[nH]c1=O.N`, the MIC50 in assay [1] is above 200 µg/mL; in assay [2] it was 20 µg/mL; in assay [4], above 200 µg/mL; in [5] it was above 200 µg/mL; in assay [6], above 200 µg/mL; in assay [7] it was above 200 µg/mL. Also, the MIC50 in assay [8] and in [9] was above 200 µg/mL throughout. Moreover, the IC50 in assay [3] was determined as 164 µg/mL; in assay [10] it was 193 µg/mL; in assay [11] it was 165 µg/mL; in assay [12], 184 µg/mL.

As for `O=c1[nH]c(=O)n([C@H]2C[C@H](O)[C@@H](CO)O2)cc1/C=C/Br` [BRIVUDINE], the MIC50 in assay [1] was 1 µg/mL (≈ 3 µM); in assay [2], 2 µg/mL (≈ 6 µM); in assay [4] it was above 400 µg/mL; in [5] it was 1 µg/mL (≈ 3 µM); in assay [6], 0.02 µg/mL (≈ 0.06 µM); in assay [7], 0.02 µg/mL (≈ 0.06 µM). For the same compound, the MIC50 in [8] was determined as 0.02 µg/mL (≈ 0.06 µM); in [9] it was 100 µg/mL (≈ 300 µM).

As for `CCCCCc1cn([C@H]2C[C@@H]3OP(=O)(O)OC[C@H]3O2)c(=O)[nH]c1=O.N`, the MIC50 in [1], in [2], in [4], in assay [5], in assay [6] and in assay [7] was above 400 µg/mL in each case. Further, the MIC50 in assay [8] and in assay [9] was above 400 µg/mL throughout. The IC50 in [3], in assay [10], in assay [11] and in [12] was above 500 µg/mL in each case.

`CCCCc1cn([C@H]2C[C@H](O)[C@@H](CO)O2)c(=O)[nH]c1=O`: the MIC50 in assay [1] is 20 µg/mL (≈ 70.3 µM); in [2] it was 300 µg/mL (≈ 1060 µM); in assay [4] it was above 400 µg/mL; in [5], 150 µg/mL (≈ 528 µM); in assay [6] it was 20 µg/mL (≈ 70.3 µM); in assay [7], 20 µg/mL (≈ 70.3 µM). Also, the MIC50 was 70 µg/mL (≈ 246 µM) in [8] and above 400 µg/mL in assay [9]. In addition, the IC50 in assay [3], in assay [10], in assay [11] and in assay [12] was above 500 µg/mL each time.

In the case of `CCCCCCc1cn([C@H]2C[C@@H]3OP(=O)(O)OC[C@H]3O2)c(=O)[nH]c1=O.N`, the MIC50 in [1] is 300 µg/mL; in assay [2], above 400 µg/mL; in [4], above 400 µg/mL; in assay [5], above 400 µg/mL; in assay [6] it was above 400 µg/mL; in assay [7], above 400 µg/mL. Moreover, the MIC50 in [8] and in assay [9] was above 400 µg/mL in each case. The IC50 in [3], in assay [10], in assay [11] and in assay [12] was above 500 µg/mL each time.

On to `CCCc1cn([C@H]2C[C@@H]3OP(=O)(O)OC[C@H]3O2)c(=O)[nH]c1=O.N`, for which the MIC50 is 400 µg/mL in assay [1]; above 400 µg/mL in [2]; above 400 µg/mL in [4]; 400 µg/mL in assay [5]; 150 µg/mL in assay [6]; 150 µg/mL in assay [7]. Also, the figures for the MIC50 in assay [8] and in assay [9] were 300 µg/mL and above 400 µg/mL, respectively. In addition, the IC50 in assay [3], in assay [10], in assay [11] and in assay [12] was above 500 µg/mL each time.

In the case of `CCCCc1cn([C@H]2C[C@@H]3OP(=O)(O)OC[C@H]3O2)c(=O)[nH]c1=O.N`, the MIC50 was 300 µg/mL in assay [1]; 300 µg/mL in [2]; above 400 µg/mL in assay [4]; above 400 µg/mL in [5]; above 400 µg/mL in assay [6]; above 400 µg/mL in [7]. The MIC50 in assay [8] and in [9] was above 400 µg/mL each time. Also, the IC50 in [3] turned out to be 28.4 µg/mL; in assay [10] it was 33.5 µg/mL; in assay [11], 82 µg/mL; in [12] it was 165 µg/mL.

For `CCc1cn([C@H]2C[C@@H]3OP(=O)(O)OC[C@H]3O2)c(=O)[nH]c1=O.N`, the MIC50 is 7 µg/mL in [1]; 70 µg/mL in assay [2]; above 400 µg/mL in [4]; 10 µg/mL in [5]; 70 µg/mL in [6]; 70 µg/mL in assay [7]. The values for the MIC50 in [8] and in [9] were 70 µg/mL and 150 µg/mL, respectively. Further, the IC50 in assay [3] is 55 µg/mL; in [10], above 500 µg/mL; in assay [11], 60 µg/mL; in assay [12] it was above 500 µg/mL.

For `CCCCCCc1cn([C@H]2C[C@H](O)[C@@H](CO)O2)c(=O)[nH]c1=O`, the MIC50 in assay [1] was 300 µg/mL (≈ 960 µM); in assay [2], 300 µg/mL (≈ 960 µM); in assay [5], 400 µg/mL (≈ 1280 µM); in [6] it was 300 µg/mL (≈ 960 µM); in [7], above 400 µg/mL; in assay [8], above 400 µg/mL. Further, the IC50 is 172 µg/mL (≈ 551 µM) in assay [3], 195 µg/mL (≈ 624 µM) in [10], 151 µg/mL (≈ 483 µM) in assay [11] and 173 µg/mL (≈ 554 µM) in assay [12].

Turning to `CC(C)c1cn([C@H]2C[C@@H]3OP(=O)(O)OC[C@H]3O2)c(=O)[nH]c1=O.N`, the MIC50 in [1], in assay [2], in [4], in assay [5], in [6] and in assay [7] was above 200 µg/mL each time. Further, the MIC50 in assay [8] and in [9] was above 200 µg/mL each time. The IC50 in [3], in [10], in assay [11] and in [12] was above 500 µg/mL in each case.

Consider `CCCCCCCCc1cn([C@H]2C[C@H](O)[C@@H](CO)O2)c(=O)[nH]c1=O`, for which the MIC50 in [1] is 100 µg/mL (≈ 294 µM); in assay [2] it was 7 µg/mL (≈ 20.6 µM); in assay [4], above 100 µg/mL; in assay [5] it was 100 µg/mL (≈ 294 µM); in assay [6], above 100 µg/mL; in assay [7], above 100 µg/mL. The MIC50 in [8] and in assay [9] was above 100 µg/mL in each case. In addition, the IC50 in [3] was found to be 66 µg/mL (≈ 194 µM); in [10], 72 µg/mL (≈ 212 µM); in [11], 52 µg/mL (≈ 153 µM); in assay [12], 140 µg/mL (≈ 411 µM).

In the case of `CCCCCc1cn([C@H]2C[C@H](O)[C@@H](CO)O2)c(=O)[nH]c1=O`, the MIC50 was 70 µg/mL (≈ 235 µM) in assay [1]; 300 µg/mL (≈ 1010 µM) in [2]; above 400 µg/mL in assay [4]; 70 µg/mL (≈ 235 µM) in assay [5]; 40 µg/mL (≈ 134 µM) in [6]; 20 µg/mL (≈ 67 µM) in assay [7]. Moreover, the MIC50 in assay [8] was 10 µg/mL (≈ 33.5 µM); in assay [9], above 400 µg/mL. The IC50 in [3] was determined as 476 µg/mL (≈ 1600 µM); in [10] it was 477 µg/mL (≈ 1600 µM); in [11] it was 334 µg/mL (≈ 1120 µM); in assay [12], 328 µg/mL (≈ 1100 µM).
